Laboratory results reported in ChEMBL document CHEMBL3616430, “Discovery, synthesis and biochemical profiling of purine-2,6-dione derivatives as inhibitors of the human poly(A)-selective ribonuclease Caf1” (Bioorg Med Chem Lett, 2015).
The source made the active and inactive calls. The calls are words filed in the database; no cut-off is given here.

Target: CCR4-NOT transcription complex subunit 6 (Homo sapiens) (UniProt Q9ULM6)
Experiment: Inhibition of Ccr4 (unknown origin) at 30 uM by fluorescence-based assay
In short: (§1)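 Fluorescence-based ribonuclease activity assay with Ccr4, using one compound concentration per reaction (30, 10 or 3 μM, as in each line). The reactions compared were a no-enzyme control, a complete reaction with enzyme, and a complete reaction plus compound. Data are shown with standard deviation error bars.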

CCR4-NOT transcription complex subunit 6 (Homo sapiens), sequence (Q9ULM6 whole entry, one chain of several): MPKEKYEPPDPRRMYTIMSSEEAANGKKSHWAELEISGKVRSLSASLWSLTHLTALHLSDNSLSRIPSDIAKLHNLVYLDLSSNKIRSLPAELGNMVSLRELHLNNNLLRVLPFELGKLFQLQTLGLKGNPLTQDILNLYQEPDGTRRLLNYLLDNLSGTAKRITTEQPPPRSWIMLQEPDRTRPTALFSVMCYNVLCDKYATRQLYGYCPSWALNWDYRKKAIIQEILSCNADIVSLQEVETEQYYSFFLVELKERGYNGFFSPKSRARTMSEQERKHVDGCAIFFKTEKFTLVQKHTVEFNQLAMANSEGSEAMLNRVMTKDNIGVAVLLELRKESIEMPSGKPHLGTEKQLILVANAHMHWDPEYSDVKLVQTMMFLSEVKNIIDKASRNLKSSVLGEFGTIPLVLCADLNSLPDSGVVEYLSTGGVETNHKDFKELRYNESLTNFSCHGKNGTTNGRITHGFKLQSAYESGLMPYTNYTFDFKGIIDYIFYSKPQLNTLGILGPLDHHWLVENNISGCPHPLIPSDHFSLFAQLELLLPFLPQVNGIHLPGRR

Row | inhibition | SMILES
1 | inactive | CCCCCCCCCn1c(=O)n(O)c(=O)c2c1ncn2CCc1ccccc1
2 | inactive | O=c1[nH]c2ncn(Cc3ccccc3)c2c(=O)n1O
3 | inactive | O=c1[nH]c2ncn(Cc3ccncc3)c2c(=O)n1O
4 | inactive | CCn1c(=O)n(O)c(=O)c2c1ncn2CCc1ccccc1
5 | inactive | O=c1[nH]c2ncn(Cc3ccccn3)c2c(=O)n1O
6 | inactive | O=c1c2c(ncn2CCc2ccccc2)n(CCCc2ccccc2)c(=O)n1O
7 | inactive | CCCCCn1c(=O)n(O)c(=O)c2c1ncn2CCc1ccccc1
8 | inactive | O=c1[nH]c2ncn(C3CCCCC3)c2c(=O)n1O
9 | inactive | Cn1c(=O)n(O)c(=O)c2c1ncn2CCc1ccccc1
10 | inactive | O=c1[nH]c2ncn(Cc3cccnc3)c2c(=O)n1O

Target: CCR4-NOT transcription complex subunit 6 (Homo sapiens) (UniProt Q9ULM6)
Experiment: Inhibition of Ccr4 (unknown origin) at 3 uM by fluorescence-based assay
In short: as §1

Row | inhibition | SMILES
11 | inactive | CC(C)CCCn1c(=O)n(O)c(=O)c2c1ncn2CCc1ccccc1
12 | inactive | CN(C)CCCn1c(=O)n(O)c(=O)c2c1ncn2CCc1ccccc1

Target: CCR4-NOT transcription complex subunit 6 (Homo sapiens) (UniProt Q9ULM6)
Experiment: Inhibition of Ccr4 (unknown origin) at 10 uM by fluorescence-based assay
In short: as §1

Row | inhibition | SMILES
13 | inactive | O=c1[nH]c2ncn(CCc3ccccc3)c2c(=O)n1O
14 | inactive | O=c1[nH]c2ncn(CCc3ccccn3)c2c(=O)n1O
15 | inactive | O=c1[nH]c2ncn(CCc3cccs3)c2c(=O)n1O
16 | inactive | O=c1[nH]c2ncn(CCOc3ccccc3)c2c(=O)n1O
